Data from ChEMBL document CHEMBL1133510, “Synthesis and evaluation of novel steroidal oxime inhibitors of P450 17 (17 alpha-hydroxylase/C17-20-lyase) and 5 alpha-reductase types 1 and 2” (J Med Chem, 2000).
“And” between values parts separate entries of the source, which are not always exact repeats. Equal values may be shown once.

What was measured:
[1] = biological target: T1, 3-oxo-5-alpha-steroid 4-dehydrogenase 1 (Homo sapiens, UniProt P18405); assay: Evaluated for the inhibitory activity against human steroid 5-alpha-reductase type I in human DU-145 cell assay at 5 nM of androstenedione; assay type: cell-based
T1 sequence (P18405 whole entry): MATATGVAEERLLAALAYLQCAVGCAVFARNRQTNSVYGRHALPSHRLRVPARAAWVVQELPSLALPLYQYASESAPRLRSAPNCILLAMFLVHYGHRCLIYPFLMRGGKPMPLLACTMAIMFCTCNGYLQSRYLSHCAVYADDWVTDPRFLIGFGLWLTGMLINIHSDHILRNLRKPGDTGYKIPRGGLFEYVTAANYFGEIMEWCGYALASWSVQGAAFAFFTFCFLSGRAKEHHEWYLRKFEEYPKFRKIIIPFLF
Summary of the method: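 Whole human DU-145 cells as source of type 1 enzyme, incubated with radiolabeled androstenedione at 5 nM; HPLC separation of product. IC50 = inhibitor concentration giving 50% inhibition; mean of at least two experiments.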

[2] = biological target: T2, Steroid 17-alpha-hydroxylase/17,20 lyase (Rattus norvegicus, UniProt P11715); assay: Evaluated for the inhibitory activity towards Cytochrome P450 17 rat enzyme using testicular microsome at 25 uM of substrate (progesterone); set-up: species or system Testis
T2 sequence (P11715 whole entry): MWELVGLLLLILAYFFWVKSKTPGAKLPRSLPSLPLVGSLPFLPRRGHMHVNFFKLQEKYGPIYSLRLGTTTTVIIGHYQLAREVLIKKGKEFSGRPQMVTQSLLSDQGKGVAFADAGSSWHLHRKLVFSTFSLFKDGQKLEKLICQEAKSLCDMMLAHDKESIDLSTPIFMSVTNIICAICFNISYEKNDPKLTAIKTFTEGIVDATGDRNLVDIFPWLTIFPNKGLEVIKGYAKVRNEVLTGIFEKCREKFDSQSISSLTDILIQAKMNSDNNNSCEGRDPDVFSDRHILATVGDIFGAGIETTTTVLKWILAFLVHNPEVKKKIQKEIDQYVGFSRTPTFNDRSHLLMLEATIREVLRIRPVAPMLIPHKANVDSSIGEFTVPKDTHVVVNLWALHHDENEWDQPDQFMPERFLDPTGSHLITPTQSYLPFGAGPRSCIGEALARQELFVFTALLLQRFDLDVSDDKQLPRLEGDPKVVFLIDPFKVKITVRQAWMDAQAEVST
Summary of the method: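 Testicular microsomes (human for human enzyme, rat for rat enzyme) incubated with progesterone substrate at 25 µM; product measured by RP-HPLC with UV detection. IC50 = concentration giving 50% inhibition, mean of at least two experiments.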

[3] = biological target: T3, 3-oxo-5-alpha-steroid 4-dehydrogenase 2 (Homo sapiens, UniProt P31213); assay: Evaluated for the inhibitory activity against human steroid 5-alpha-reductase type 2 from human BPH tissue at 210 nM of testosterone
T3 sequence (P31213 whole entry): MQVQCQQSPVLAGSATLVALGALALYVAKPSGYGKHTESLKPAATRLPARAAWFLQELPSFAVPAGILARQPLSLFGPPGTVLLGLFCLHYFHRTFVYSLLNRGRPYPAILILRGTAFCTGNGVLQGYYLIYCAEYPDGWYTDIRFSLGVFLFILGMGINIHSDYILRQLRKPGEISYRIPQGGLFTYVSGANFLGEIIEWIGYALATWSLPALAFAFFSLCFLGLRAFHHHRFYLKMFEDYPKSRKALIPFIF
Summary of the method: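 Enzyme from prostate homogenate of BPH patients, assayed at pH 5.5 with radiolabeled testosterone at 210 nM; product separated by HPLC. IC50 taken as inhibitor concentration giving 50% inhibition; mean of at least two experiments.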

[4] = biological target: T4, Steroid 17-alpha-hydroxylase/17,20 lyase (Homo sapiens, UniProt P05093); assay: Evaluated for the inhibitory activity towards Cytochrome P450 17 human enzyme using testicular microsome at 25 uM of substrate (progesterone); set-up: species or system Testis
T4 sequence (P05093 whole entry): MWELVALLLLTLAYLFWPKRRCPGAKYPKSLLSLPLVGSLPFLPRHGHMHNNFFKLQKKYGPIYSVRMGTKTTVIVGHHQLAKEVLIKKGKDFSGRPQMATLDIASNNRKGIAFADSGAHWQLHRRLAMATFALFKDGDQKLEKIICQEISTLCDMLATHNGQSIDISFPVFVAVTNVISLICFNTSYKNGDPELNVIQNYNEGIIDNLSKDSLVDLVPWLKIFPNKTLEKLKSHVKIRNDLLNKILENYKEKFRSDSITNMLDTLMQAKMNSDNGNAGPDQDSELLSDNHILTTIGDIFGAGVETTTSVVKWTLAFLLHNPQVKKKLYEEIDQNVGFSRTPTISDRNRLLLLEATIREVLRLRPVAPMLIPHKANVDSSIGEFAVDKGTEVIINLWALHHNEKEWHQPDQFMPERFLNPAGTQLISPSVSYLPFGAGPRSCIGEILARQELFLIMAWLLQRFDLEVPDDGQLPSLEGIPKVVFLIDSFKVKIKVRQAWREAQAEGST

[5] = biological target: T4, Steroid 17-alpha-hydroxylase/17,20 lyase; assay: Inhibition of Human P450 17 and NADPH-P450 reductase co-expressed in Escherichia coli with 25 uM progesterone
[6] = biological target: T4, Steroid 17-alpha-hydroxylase/17,20 lyase; assay: Inhibition of Cytochrome P450 17 of human testicular microsome at 25 uM progesterone; No inhibition
[7] = biological target: T2, Steroid 17-alpha-hydroxylase/17,20 lyase; assay: Inhibition of Cytochrome P450 17 from rat testicular microsome at 25 uM progesterone; No inhibition
[8] = biological target: T4, Steroid 17-alpha-hydroxylase/17,20 lyase; assay: Inhibition of Cytochrome P450 17 of human testicular microsomes at 25 uM progesterone
Summary of the method: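 Enzyme source was human testicular microsomes, with progesterone substrate at 25 µM and product determined by RP-HPLC with UV detection. IC50 is the inhibitor concentration giving 50% inhibition, reported as the mean of at least two experiments.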

[9] = biological target: T2, Steroid 17-alpha-hydroxylase/17,20 lyase; assay: Inhibition of Cytochrome P450 17 from rat testicular microsome at 125 uM progesterone; No inhibition
[10] = biological target: T1, 3-oxo-5-alpha-steroid 4-dehydrogenase 1; assay: Inhibition of Human steroid 5-alpha-reductase type I expressed in HEK293 cells; assay type: cell-based
Summary of the method: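 Human 5α-reductase type 1 cDNA (plasmid pRcCMV-I) stably transfected into HEK293 cells, clones chosen under G418. 300 000 cells/well attached overnight at 37 °C, then fresh DMEM/10% FCS containing 5 nM [3H]androstenedione plus inhibitor (1% DMSO) for 30 min. Supernatant extracted with ether, product measured by HPLC. IC50 taken as mean of at least three experiments.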

[11] = biological target: T3, 3-oxo-5-alpha-steroid 4-dehydrogenase 2; assay: Inhibition of Human steroid 5-alpha-reductase type II expressed in HEK293 cells; assay type: cell-based
Summary of the method: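 Stably transfected HEK293 clones expressing full-length human type 1 or type 2 cDNA; 300 000 cells per well attached overnight at 37 °C. Fresh DMEM/10% FCS with 5 nM [3H]androstenedione and inhibitor added, final DMSO 1%. Incubated 30 min (type 1) or 13 min (type 2); supernatant ether-extracted and analysed by HPLC. Mean of at least three experiments.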

[12] = biological target: T4, Steroid 17-alpha-hydroxylase/17,20 lyase; assay: Inhibition of human Cytochrome P450 17
Summary of the method: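 Human testicular microsomes with 25 µM progesterone as substrate. Product quantified by RP-HPLC with UV detection. IC50 is the mean of at least two experiments.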

[13] = biological target: T2, Steroid 17-alpha-hydroxylase/17,20 lyase; assay: Inhibition of rat Cytochrome P450 17
Summary of the method: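 Microsomes from rat testes with 25 µM progesterone as substrate. Product measured by RP-HPLC with UV detection. IC50 is the mean of at least two experiments.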

[14] = biological target: T5, Thromboxane-A synthase (Homo sapiens) (UniProt P24557); conditions: 50 uM
T5 sequence (whole entry): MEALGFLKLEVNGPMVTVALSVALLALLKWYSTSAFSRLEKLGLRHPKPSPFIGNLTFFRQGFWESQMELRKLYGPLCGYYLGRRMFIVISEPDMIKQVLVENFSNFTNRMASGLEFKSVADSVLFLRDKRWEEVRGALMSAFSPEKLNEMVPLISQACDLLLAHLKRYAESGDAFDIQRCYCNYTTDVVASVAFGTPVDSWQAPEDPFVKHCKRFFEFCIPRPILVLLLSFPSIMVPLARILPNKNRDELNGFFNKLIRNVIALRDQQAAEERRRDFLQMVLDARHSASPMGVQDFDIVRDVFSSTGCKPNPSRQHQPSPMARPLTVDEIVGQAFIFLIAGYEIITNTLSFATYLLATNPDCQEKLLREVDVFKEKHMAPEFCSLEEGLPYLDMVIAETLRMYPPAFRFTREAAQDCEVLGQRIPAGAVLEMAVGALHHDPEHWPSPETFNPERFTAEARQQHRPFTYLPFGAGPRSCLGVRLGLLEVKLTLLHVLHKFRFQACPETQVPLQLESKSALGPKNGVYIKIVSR

[15] = biological target: T5, Thromboxane-A synthase (Homo sapiens); assay: Inhibition of thromboxane synthase P450 TXA2 at 50 uM
Summary of the method: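 Thromboxane synthase activity measured in citrated human whole blood; inhibitor tested at 50 µM.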

Rattus norvegicus [16] = organism: Rattus norvegicus; assay: Percent decrease in plasma testosterone after 2 hr; assay type: functional
Summary of the method: (§1)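 Adult male Sprague-Dawley rats, 7–8 per group, each received one intraperitoneal dose of 0.019 mmol/kg in olive oil/benzyl alcohol (95:5). Blood was drawn by cardiac puncture under diethyl ether anaesthesia at 2 or 6 h. Plasma testosterone was measured by double-antibody [125I]RIA (detection limit 0.1 ng/mL) and compared with vehicle controls.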

Rattus norvegicus [17] = organism: Rattus norvegicus; assay: Percent decrease in plasma testosterone after 6 hr; assay type: functional; summary of the method: as §1

Row | Compound | IC50 [1] | IC50 [2] | IC50 [3] | IC50 [4] | other results
1 | C/C(=N/O)C1=CCC2C3CCC4=CC(=O)CCC4(C)C3CCC12C (centres undefined) | > 10000 nM | > 125000 nM | > 10000 nM | 100 nM | 
2 | C/C(=N/O)C1=CCC2[C@@H]3CC=C4C[C@@H](O)CC[C@]4(C)[C@H]3CC[C@]12C (some centres undefined) |  | > 125000 nM |  | 170 nM | IC50 [5]: 520 nM
3 | C/C(=N/O)[C@@]1(O)CCC2C3CC=C4CC(O)CCC4(C)C3CCC21C (some centres undefined) |  |  |  |  | IC50 [6]: Not Active; IC50 [7]: Not Active
4 | C[C@]12CC[C@H](O)C=C1CC[C@H]1C3CC/C(=C/C=N\O)[C@@]3(C)CC[C@@H]12 (some centres undefined) |  | 140 nM | 430 nM | 180 nM | 
5 | C/C(=N/O)[C@H]1CC[C@H]2[C@@H]3CC=C4C[C@@H](O)CC[C@]4(C)[C@H]3CC[C@]12C |  |  |  |  | IC50 [8]: 1650 nM; IC50 [9]: Not Active
6 | C/C(=N/O)C1CC=C2C3CC=C4CC(O)CCC4(C)C3CCC21C (centres undefined) |  | > 125000 nM |  | > 2500 nM | 
7 | C/C(CC1CCC2C3CC(=O)C4=CC(=O)CCC4(C)C3CCC12C)=N\O (centres undefined) | 900 nM |  | 430 nM |  | IC50 [10]: 2900 nM; IC50 [6]: Not Active; IC50 [7]: Not Active; IC50 [11]: 860 nM
8 | CC12CCC(O)CC1=CCC1C2CCC2(C)C(c3c[nH]cn3)=CCC12 (centres undefined) |  |  |  |  | IC50 [12]: 40 nM; IC50 [13]: 180 nM
9 | O=C(O)c1ccc(OCCn2ccnc2)cc1 |  |  |  |  | IC50 [14]: 1100 nM
10 | CC12CCC(=O)C=C1CCC1C2CCC2(C)C(C/C=N/O)CCC12 (centres undefined) | 1950 nM | 300 nM | 300 nM |  | IC50 [10]: 2440 nM; IC50 [11]: 890 nM
11 | C/C(CC1CCC2C3CCC4=CC(=O)CCC4(C)C3CCC12C)=N\O (centres undefined) | 900 nM | 3600 nM | 470 nM | > 2500 nM | 
12 | C[C@]12CC[C@H](O)CC1=CC[C@H]1C3CC/C(=C/C=N\O)[C@@]3(C)CC[C@@H]12 (some centres undefined) |  | 520 nM |  | 77 nM | IC50 [5]: 230 nM; inhibition [15]: 35%
13 | C/C(=N/O)[C@H]1CC=C2[C@@H]3CC=C4C[C@@H](O)CC[C@]4(C)[C@H]3CC[C@@]21C |  | 125000 nM |  | 200 nM | IC50 [5]: 420 nM
14 | CC(=O)N1CCN(c2ccc(OCC3COC(Cn4ccnc4)(c4ccc(Cl)cc4Cl)O3)cc2)CC1 (centres undefined) [KETOCONAZOLE] |  |  |  |  | Decrease (Rattus norvegicus [16]): 57%; Decrease (Rattus norvegicus [17]): 44%
15 | C/C(=N/O)[C@H]1CCC2C3CCC4=CC(=O)CCC4(C)C3CCC21C (some centres undefined) | 1630 nM | > 125000 nM | 580 nM and 1170 nM | > 2500 nM | IC50 [10]: 1770 nM
16 | C/C(CC1CCC2C3CC=C4CC(O)CCC4(C)C3CCC12C)=N\O (centres undefined) |  | 9800 nM |  | 1180 nM | 
17 | CC(C)(C)NC(=O)[C@H]1CC[C@H]2[C@@H]3CC[C@H]4NC(=O)C=C[C@]4(C)[C@H]3CC[C@]12C [FINASTERIDE] | 40 nM |  |  |  | IC50 [10]: 540 nM; IC50 [11]: 60 nM
18 | CC12CCC(O)CC1=CCC1C2CCC2(C)/C(=C/C=N/O)CCC12 (centres undefined) |  | > 125000 nM |  | > 2500 nM | 
19 | C/C(=N/O)[C@H]1CCC2C3CC(=O)C4=CC(=O)CCC4(C)C3CCC21C (some centres undefined) | > 10000 nM |  | 3200 nM | > 2500 nM | IC50 [7]: Not Active
